The target of experiment [1] is Melanocortin receptor 3 (Homo sapiens, UniProt P41968). Description: Binding affinity towards human melanocortin 3 receptor (hMC3R) using [125I]NDP-alpha-MSH as radioligand. An outline of the steps:
(§1)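 Nonspecific binding taken with excess unlabeled NDP-MSH. Stopped by rapid filtration through GF/C glass-fibre filters, three ice-cold water washes, bound radioactivity by scintillation counting. IC50 from nonlinear regression of concentration curves.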

Experiment [2] concerns the target Melanocyte-stimulating hormone receptor (Mus musculus, UniProt Q01727). The experiment can be described thus: Binding affinity towards mouse Melanocortin 1 receptor (mMC1R) using [125I]NDP-alpha-MSH as radioligand. An outline of the steps:
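Receptor membranes ([…]) incubated 2 h at 30 °C in assay buffer with test compound at various concentrations plus 0.2 nM 125I-NDP-α-MSH. Nonspecific binding taken with excess unlabeled NDP-MSH. Stopped by rapid filtration through GF/C glass-fibre filters, three ice-cold water washes, bound radioactivity by scintillation counting. IC50 from nonlinear regression of concentration curves.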

Experiment [3] deals with T1, Melanocortin receptor 4 (Homo sapiens, UniProt P32245). The experiment can be described thus: Binding affinity towards human melanocortin 4 receptor (hMC4R) using [125I]NDP-alpha-MSH as radioligand. In outline:
as §1

Experiment [4] deals with T1, Melanocortin receptor 4. The experiment can be described thus: Intracellular levels of cAMP in HEK 293 cells expressing human melanocortin 4 receptor (hMC4R). The class given is cell-based, HEK293. In outline: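 Cells seeded at 75,000/well on fibronectin and assayed about 48 h later. Medium replaced with DMEM containing IBMX, peptide added across a six-point dilution range starting at 0.1 nM, 30 min at 37 °C. Lysis stopped the reaction; cAMP quantified by chemiluminescent ELISA. EC50 reported as mean ± SEM of two determinations.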

SMILES strings stand for the structures.

Chain of Melanocyte-stimulating hormone receptor (Q01727 whole entry): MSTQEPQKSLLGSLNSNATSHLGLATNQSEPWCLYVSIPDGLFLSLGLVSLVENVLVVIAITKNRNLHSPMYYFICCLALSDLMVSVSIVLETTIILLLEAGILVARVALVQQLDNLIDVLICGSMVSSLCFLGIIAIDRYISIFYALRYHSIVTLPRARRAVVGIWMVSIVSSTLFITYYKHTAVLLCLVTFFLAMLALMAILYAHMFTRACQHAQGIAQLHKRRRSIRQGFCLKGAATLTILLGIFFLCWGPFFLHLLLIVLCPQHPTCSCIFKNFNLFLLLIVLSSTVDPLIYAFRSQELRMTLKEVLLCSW
T1 sequence (P32245 whole entry): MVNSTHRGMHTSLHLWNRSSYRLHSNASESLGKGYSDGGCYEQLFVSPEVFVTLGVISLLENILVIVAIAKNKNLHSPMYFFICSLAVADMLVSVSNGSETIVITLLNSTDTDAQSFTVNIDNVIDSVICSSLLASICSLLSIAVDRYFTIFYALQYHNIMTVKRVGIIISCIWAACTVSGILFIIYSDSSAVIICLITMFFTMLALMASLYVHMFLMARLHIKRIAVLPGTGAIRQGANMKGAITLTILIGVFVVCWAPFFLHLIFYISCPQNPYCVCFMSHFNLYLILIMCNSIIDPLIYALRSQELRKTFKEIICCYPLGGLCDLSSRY
Chain of Melanocortin receptor 3 (P41968 whole entry): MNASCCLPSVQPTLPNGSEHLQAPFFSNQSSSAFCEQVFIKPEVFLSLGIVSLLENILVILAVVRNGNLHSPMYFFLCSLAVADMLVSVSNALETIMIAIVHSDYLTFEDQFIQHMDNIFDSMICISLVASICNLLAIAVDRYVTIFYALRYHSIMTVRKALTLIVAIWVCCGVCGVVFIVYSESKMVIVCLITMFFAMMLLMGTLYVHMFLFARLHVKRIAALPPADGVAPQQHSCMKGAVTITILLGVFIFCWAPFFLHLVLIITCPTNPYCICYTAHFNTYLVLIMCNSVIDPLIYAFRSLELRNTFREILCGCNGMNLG

One may read the IC50 as the point on the concentration scale where inhibition reaches its midpoint. A high value points to lower potency. Consider `CC(=O)N[C@@H](Cc1ccccc1)C(=O)N(CCCCN)C1CCC(N(CCc2c[nH]c3ccccc23)C(C)=O)CC1` (stereo partly drawn), for which the IC50 in experiment [1] is greater than 10 µM; in experiment [2], 10 µM; in experiment [3] it was 9.25 µM.
The corresponding values for `CC(=O)N(CCCCN=C(N)N)C1CCC(N(CCc2c[nH]c3ccccc23)C(C)=O)CC1` (stereo not drawn) are greater than 10 µM, greater than 10 µM and greater than 10 µM.
The corresponding values for `CC(=O)N[C@@H](Cc1ccccc1)C(=O)N(CCCCN=C(N)N)C1CCC(N(C)C(C)=O)CC1` (stereo partly drawn) are greater than 10 µM, 9 µM and greater than 10 µM.
`CC(=O)N[C@H](Cc1ccccc1)C(=O)N(CCCCNC(=N)N)C1CCC(N(CCc2c[nH]c3ccccc23)C(C)=O)CC1` (stereo in doubt; 11): in experiment [3], the IC50 was 0.5 µM. This counts as sub-micromolar.
By EC50 is commonly meant the midpoint of the concentration-response curve. Molecule `CC(=O)N[C@H](Cc1ccccc1)C(=O)N(CCCCNC(=N)N)C1CCC(N(CCc2c[nH]c3ccccc23)C(C)=O)CC1` (stereo in doubt; cis) gave an EC50 in experiment [4] of 0.004 µM. Further, the IC50 in experiment [1] worked out at 0.28 µM; in experiment [2], 0.051 µM; in experiment [3], 0.0077 µM.
The corresponding values for `CC(=O)N[C@H](Cc1ccccc1)C(=O)N(CCCCNC(=N)N)C1CCC(N(CCc2c[nH]c3ccccc23)C(C)=O)CC1` (stereo in doubt; trans) are 0.68 µM, greater than 10 µM, greater than 10 µM and 3.5 µM.
